Calls of active or inactive are those of the source. No cut-off for these calls is given here.
Legend:
Homo sapiens = species on record: Homo sapiens; assay: Induction of tubulin depolymerization in human MCF7 cells at 1 uM after 12 hrs by DAPI staining based confocal microscopic analysis; type: cell-based
A549 = assay: Cytotoxicity against human A549 cells after 24 hrs by MTT assay; type: functional, cell-based; conditions: A549, 24 h
In short: (§1)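 In vitro antiproliferative screen by MTT assay against human MCF-7 breast, HeLa cervical, A549 lung adenocarcinoma and HepG-2 hepatoma cells. Output is the IC50.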

HeLa = assay: Cytotoxicity against human HeLa cells after 24 hrs by MTT assay; type: functional, cell-based; in short: as §1
MCF7 = assay: Cytotoxicity against human MCF7 cells after 24 hrs by MTT assay; type: functional, cell-based; conditions: MCF7, 24 h; in short: as §1
HepG2 = assay: Cytotoxicity against human HepG2 cells after 24 hrs by MTT assay; type: functional, cell-based; conditions: HepG2, 24 h; in short: as §1
L02 = assay: Cytotoxicity against human L02 cells after 24 hrs by MTT assay; type: cell-based; conditions: L02, 24 h
In short: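 Normal human liver L02 cells were tested at multiple concentrations in an MTT assay. Output is the median cytotoxic concentration (CC50).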

SMILES | Activity (Homo sapiens) | IC50 (A549) | IC50 (HeLa) | IC50 (MCF7) | IC50 (HepG2) | IC50 (L02)
COc1cc2c(c(OC)c1OC)-c1ccc(OC)c(=O)cc1[C@@H](NC(C)=O)CC2 | Active |  |  |  |  | 
CC(=O)O[C@H]1C(=O)[C@@]2(C)[C@H]([C@H](OC(=O)c3ccccc3)[C@]3(O)C[C@H](OC(=O)[C@H](O)[C@@H](NC(=O)c4ccccc4)c4ccccc4)C(C)=C1C3(C)C)[C@]1(OC(C)=O)CO[C@@H]1C[C@@H]2O | inactive |  |  |  |  | 
COc1cc([C@@H]2c3cc4c(cc3[C@H](OC(=O)CN3CCN(c5cccc(Cl)c5)CC3)[C@H]3COC(=O)[C@H]23)OCO4)cc(OC)c1OC |  | 9.26 µM | 8.3 µM | 9.87 µM | 13.5 µM | 99.3 µM
COc1cc([C@@H]2c3cc4c(cc3[C@H](OC(=O)CN3CCN(c5ccccc5F)CC3)[C@H]3COC(=O)[C@H]23)OCO4)cc(OC)c1OC |  | 9.8 µM | 18 µM | 11.7 µM | 15.4 µM | > 100 µM
COc1cc([C@@H]2c3cc4c(cc3[C@H](OC(=O)CN3CCN(c5ccc([N+](=O)[O-])cc5)CC3)[C@H]3COC(=O)[C@H]23)OCO4)cc(OC)c1OC |  | 8.15 µM | 11 µM | 9.6 µM | 6.87 µM | > 100 µM
COc1cc([C@@H]2c3cc4c(cc3[C@H](OC(=O)CN3CCN(c5cccc(Cl)c5Cl)CC3)[C@H]3COC(=O)[C@H]23)OCO4)cc(OC)c1OC |  | 7.51 µM | 7.83 µM | 3.02 µM | 6.15 µM | 97.8 µM
COc1cc([C@@H]2c3cc4c(cc3[C@H](OC(=O)CN3CCN(c5ccccc5Cl)CC3)[C@H]3COC(=O)[C@H]23)OCO4)cc(OC)c1OC |  | 8.47 µM | 11.3 µM | 9.98 µM | 17.7 µM | > 100 µM
COc1cc([C@@H]2c3cc4c(cc3[C@H](OC(=O)CN3CCN(C(c5ccccc5)c5ccccc5)CC3)[C@H]3COC(=O)[C@H]23)OCO4)cc(OC)c1OC |  | 12.3 µM | 23.2 µM | 16.5 µM | 16.4 µM | 65.8 µM
COc1cc([C@@H]2c3cc4c(cc3[C@H](OC(=O)CN3CCN(c5ccccc5)CC3)[C@H]3COC(=O)[C@H]23)OCO4)cc(OC)c1OC |  | 15.2 µM | 33 µM | 22 µM | 16.6 µM | 75.8 µM
COc1cc([C@@H]2c3cc4c(cc3[C@H](OC(=O)CN3CCN(C(c5ccc(F)cc5)c5ccc(F)cc5)CC3)[C@H]3COC(=O)[C@H]23)OCO4)cc(OC)c1OC |  | 13.2 µM | 9.54 µM | 6.23 µM | 7.04 µM | > 100 µM
COc1ccccc1N1CCN(CC(=O)O[C@H]2c3cc4c(cc3[C@@H](c3cc(OC)c(OC)c(OC)c3)[C@H]3C(=O)OC[C@@H]32)OCO4)CC1 |  | 28.6 µM | > 50 µM | 48.2 µM | 34.2 µM | 90.7 µM
COc1cc([C@@H]2c3cc4c(cc3[C@@H](O[C@@H]3O[C@@H]5CO[C@@H](C)O[C@H]5[C@H](O)[C@H]3O)[C@H]3COC(=O)[C@H]23)OCO4)cc(OC)c1O [ETOPOSIDE] |  | 6.21 µM | 1.58 µM | 2.08 µM | 5.52 µM | 7.75 µM
COc1cc([C@@H]2c3cc4c(cc3[C@H](OC(=O)CN3CCN(C(c5ccccc5)c5ccc(Cl)cc5)CC3)[C@H]3COC(=O)[C@H]23)OCO4)cc(OC)c1OC (some centres not stated) |  | 14.2 µM | 12.2 µM | 7.75 µM | 10.9 µM | > 100 µM
COc1cc([C@@H]2c3cc4c(cc3[C@H](OC(=O)CN3CCN(c5ccc(F)cc5)CC3)[C@H]3COC(=O)[C@H]23)OCO4)cc(OC)c1OC |  | 11.9 µM | 17.3 µM | 8.49 µM | 12.6 µM | > 100 µM
COc1cccc(N2CCN(CC(=O)O[C@H]3c4cc5c(cc4[C@@H](c4cc(OC)c(OC)c(OC)c4)[C@H]4C(=O)OC[C@@H]43)OCO5)CC2)c1 |  | 23.2 µM | 36.7 µM | 12.2 µM | 36.7 µM | > 100 µM
COc1ccc(N2CCN(CC(=O)O[C@H]3c4cc5c(cc4[C@@H](c4cc(OC)c(OC)c(OC)c4)[C@H]4C(=O)OC[C@@H]43)OCO5)CC2)cc1 |  | 16.4 µM | 31.6 µM | 13.5 µM | 25.9 µM | 87.9 µM
COc1cc([C@@H]2c3cc4c(cc3[C@H](OC(=O)CN3CCN(c5cccc(C(F)(F)F)c5)CC3)[C@H]3COC(=O)[C@H]23)OCO4)cc(OC)c1OC |  | 10.8 µM | 6.82 µM | 7.19 µM | 9.61 µM | > 100 µM
COc1cc([C@@H]2c3cc4c(cc3[C@H](OC(=O)CN3CCN(c5ccc(C)cc5C)CC3)[C@H]3COC(=O)[C@H]23)OCO4)cc(OC)c1OC |  | 34.4 µM | 23.1 µM | > 50 µM | 45.8 µM | 93.9 µM
